Key:
Toll-like receptor 1/2 [1] = target: Toll-like receptor 1/2 (Mus musculus, UniProt Q9EPQ1+Q9QUN7); experiment: Agonist activity at TLR1/TLR2 in wild type C57BL/6J mouse macrophages assessed as stimulation of TNF alpha release measured for 4 hrs by ELISA based assay; format: cell-based, Macrophage
Summary of the method: (§1)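 Thioglycolate-elicited peritoneal macrophages from wild type C57BL/6J mice, harvested by PBS lavage 4 d after i.p. 4% thioglycolate. Cultured in DMEM/10% FBS at 37 °C, 5% CO2, seeded at 1 × 10⁵ cells/well and exposed to graded compound concentrations for 4 h, with final DMSO ≤0.5% held constant. LPS served as positive control. Supernatant mouse TNF-α was read by ELISA. EC50 from duplicate means.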

Toll-like receptor 1/2 [2] = target: T1, Toll-like receptor 1/2 (Homo sapiens, UniProt O60603+Q15399); experiment: Agonist activity at TLR1/TLR2 in human THP-1 derived macrophages assessed as stimulation of TNF alpha release measured for 4 hrs by ELISA based assay relative to diprovocim-1; format: cell-based; design: Activity: concentration or dose not given beside the values
Summary of the method: (§2)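 THP-1 cells differentiated with 100 nM PMA in RPMI/10% FBS for 24 h, washed, then rested 24 h in fresh medium. Seeded at 0.5 × 10⁵ cells/well and exposed to graded compound concentrations for 4 h, with final DMSO held at 0.1%. LPS served as positive control and DMSO as negative control. Supernatant human TNF-α was read by ELISA. EC50 from duplicate means.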

Toll-like receptor 1/2 [3] = target: T1, Toll-like receptor 1/2; experiment: Agonist activity at TLR1/TLR2 in human THP-1 derived macrophages assessed as stimulation of TNF alpha release measured for 4 hrs by ELISA based assay; format: cell-based; summary of the method: as §2
[4] = target: Toll-like receptor 1/2 (Mus musculus) (UniProt Q9QUN7+Q9EPQ1); experiment: Agonist activity at TLR1/TLR2 in wild type C57BL/6J mouse macrophages assessed as stimulation of TNF alpha release measured for 4 hrs by ELISA based assay relative to diprovocim-1; format: cell-based; design: Activity: concentration or dose not given beside the values; conditions: Macrophage, filed as agonist; summary of the method: as §1

Chain of Toll-like receptor 1/2 (Mus musculus, UniProt Q9EPQ1+Q9QUN7) (Q9QUN7 whole entry): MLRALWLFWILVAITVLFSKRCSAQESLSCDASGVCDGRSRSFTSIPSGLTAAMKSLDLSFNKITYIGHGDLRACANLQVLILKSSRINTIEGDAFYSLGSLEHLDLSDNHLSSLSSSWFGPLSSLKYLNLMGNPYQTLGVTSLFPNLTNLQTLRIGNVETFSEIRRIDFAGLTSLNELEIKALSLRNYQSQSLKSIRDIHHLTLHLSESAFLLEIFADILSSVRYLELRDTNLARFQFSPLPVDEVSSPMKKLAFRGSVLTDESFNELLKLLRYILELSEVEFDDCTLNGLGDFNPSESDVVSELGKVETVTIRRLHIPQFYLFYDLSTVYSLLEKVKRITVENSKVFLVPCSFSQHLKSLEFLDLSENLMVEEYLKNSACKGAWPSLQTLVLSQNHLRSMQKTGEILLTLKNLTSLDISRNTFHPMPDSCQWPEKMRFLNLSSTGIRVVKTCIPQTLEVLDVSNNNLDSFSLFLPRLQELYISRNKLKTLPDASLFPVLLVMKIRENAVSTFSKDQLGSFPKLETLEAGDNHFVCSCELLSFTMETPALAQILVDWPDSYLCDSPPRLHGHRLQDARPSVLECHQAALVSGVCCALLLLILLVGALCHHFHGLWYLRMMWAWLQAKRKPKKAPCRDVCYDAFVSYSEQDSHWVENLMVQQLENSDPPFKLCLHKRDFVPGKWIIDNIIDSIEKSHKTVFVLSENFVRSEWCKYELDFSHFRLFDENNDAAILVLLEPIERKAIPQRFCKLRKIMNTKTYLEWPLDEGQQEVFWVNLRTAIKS
Chain of Toll-like receptor 1/2 (Mus musculus, UniProt Q9EPQ1+Q9QUN7) (Q9EPQ1 whole entry): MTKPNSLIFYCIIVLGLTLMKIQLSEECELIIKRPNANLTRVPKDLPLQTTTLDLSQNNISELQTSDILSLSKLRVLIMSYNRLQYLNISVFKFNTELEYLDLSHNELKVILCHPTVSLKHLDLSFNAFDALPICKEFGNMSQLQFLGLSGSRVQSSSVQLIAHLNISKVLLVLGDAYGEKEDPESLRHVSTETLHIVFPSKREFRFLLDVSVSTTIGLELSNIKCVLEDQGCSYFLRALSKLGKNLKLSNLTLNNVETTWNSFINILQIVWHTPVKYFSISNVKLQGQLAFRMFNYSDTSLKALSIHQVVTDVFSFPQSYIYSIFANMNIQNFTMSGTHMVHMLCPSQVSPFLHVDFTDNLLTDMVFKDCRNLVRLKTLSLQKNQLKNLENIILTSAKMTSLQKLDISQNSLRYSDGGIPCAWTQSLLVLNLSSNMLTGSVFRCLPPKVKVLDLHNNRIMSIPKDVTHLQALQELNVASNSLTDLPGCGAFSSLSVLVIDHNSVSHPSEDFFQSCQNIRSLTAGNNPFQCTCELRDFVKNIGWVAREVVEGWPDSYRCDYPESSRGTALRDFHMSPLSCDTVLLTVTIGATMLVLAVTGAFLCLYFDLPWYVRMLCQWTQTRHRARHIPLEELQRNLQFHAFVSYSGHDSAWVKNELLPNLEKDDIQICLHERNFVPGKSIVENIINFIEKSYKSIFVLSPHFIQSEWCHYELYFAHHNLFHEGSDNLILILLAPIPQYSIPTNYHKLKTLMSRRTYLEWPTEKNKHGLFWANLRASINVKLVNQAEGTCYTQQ
T1 sequence (O60603 whole entry): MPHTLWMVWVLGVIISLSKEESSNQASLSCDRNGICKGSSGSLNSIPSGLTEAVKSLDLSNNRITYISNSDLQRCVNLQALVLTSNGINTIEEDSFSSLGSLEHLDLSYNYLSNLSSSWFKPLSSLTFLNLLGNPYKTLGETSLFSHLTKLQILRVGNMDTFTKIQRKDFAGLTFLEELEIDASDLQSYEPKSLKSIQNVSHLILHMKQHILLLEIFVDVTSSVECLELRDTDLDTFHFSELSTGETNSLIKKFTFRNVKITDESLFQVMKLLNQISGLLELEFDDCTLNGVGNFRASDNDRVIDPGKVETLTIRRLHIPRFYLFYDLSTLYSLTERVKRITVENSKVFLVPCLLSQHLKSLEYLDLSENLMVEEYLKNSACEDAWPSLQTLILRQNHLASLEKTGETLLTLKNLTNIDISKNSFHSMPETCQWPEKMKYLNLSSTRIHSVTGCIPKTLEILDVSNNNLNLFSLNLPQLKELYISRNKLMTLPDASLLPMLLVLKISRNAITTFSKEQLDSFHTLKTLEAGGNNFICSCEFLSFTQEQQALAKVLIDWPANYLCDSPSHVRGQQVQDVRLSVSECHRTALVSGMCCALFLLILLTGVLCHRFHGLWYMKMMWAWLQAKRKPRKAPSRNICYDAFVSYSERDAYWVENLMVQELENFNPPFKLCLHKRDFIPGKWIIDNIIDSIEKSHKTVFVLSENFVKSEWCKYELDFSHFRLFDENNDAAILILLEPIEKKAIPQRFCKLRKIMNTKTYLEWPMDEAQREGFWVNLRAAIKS
T1 sequence (Q15399 whole entry): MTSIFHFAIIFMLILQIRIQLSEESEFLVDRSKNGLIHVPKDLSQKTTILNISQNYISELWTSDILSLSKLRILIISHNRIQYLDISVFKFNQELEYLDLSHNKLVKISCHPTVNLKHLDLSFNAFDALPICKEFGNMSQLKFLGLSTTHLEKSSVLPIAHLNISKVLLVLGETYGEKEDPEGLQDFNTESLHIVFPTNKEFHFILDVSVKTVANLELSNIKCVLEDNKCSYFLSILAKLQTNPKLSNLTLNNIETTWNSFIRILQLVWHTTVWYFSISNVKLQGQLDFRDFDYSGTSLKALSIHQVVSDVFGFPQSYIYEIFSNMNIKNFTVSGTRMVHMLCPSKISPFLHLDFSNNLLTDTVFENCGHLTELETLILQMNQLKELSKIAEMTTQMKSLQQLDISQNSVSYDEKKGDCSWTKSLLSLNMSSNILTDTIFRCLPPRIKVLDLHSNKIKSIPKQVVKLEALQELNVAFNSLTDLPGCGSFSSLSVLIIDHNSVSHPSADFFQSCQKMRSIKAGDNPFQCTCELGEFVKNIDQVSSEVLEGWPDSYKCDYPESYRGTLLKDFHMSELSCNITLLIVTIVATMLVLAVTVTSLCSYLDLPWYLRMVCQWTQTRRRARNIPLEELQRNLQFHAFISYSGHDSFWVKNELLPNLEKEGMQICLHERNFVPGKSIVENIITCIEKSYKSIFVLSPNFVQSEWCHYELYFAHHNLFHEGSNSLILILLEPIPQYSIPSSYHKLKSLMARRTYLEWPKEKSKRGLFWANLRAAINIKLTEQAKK

SMILES	EC50 (Toll-like receptor 1/2 [1])	Emax (Toll-like receptor 1/2 [2]; filed as agonist)	EC50 (Toll-like receptor 1/2 [3])	Emax [4]	Activity (Toll-like receptor 1/2 [2]; filed as agonist)	Activity [4]	Activity (Toll-like receptor 1/2 [2])
CC(C)(C)OC(=O)CCOCCOCCOCCNC(=O)[C@@H]1CN(C(=O)c2ccc(C(=O)N3C[C@@H](C(=O)N[C@H]4C[C@@H]4c4ccccc4)[C@H](C(=O)N[C@H]4C[C@@H]4c4ccccc4)C3)cc2)C[C@H]1C(=O)N[C@H]1C[C@@H]1c1ccccc1	500 nM						
CCNC(=O)[C@@H]1CN(C(=O)c2ccc(C(=O)N3C[C@@H](C(=O)N[C@H]4C[C@@H]4c4ccccc4)[C@H](C(=O)N[C@H]4C[C@@H]4c4ccccc4)C3)cc2)C[C@H]1C(=O)N[C@H]1C[C@@H]1c1ccccc1	360 nM	90%	17 nM	130%			
COC(=O)CCCCCCCNC(=O)[C@@H]1CN(C(=O)c2ccc(C(=O)N3C[C@@H](C(=O)N[C@H]4C[C@@H]4c4ccccc4)[C@H](C(=O)N[C@H]4C[C@@H]4c4ccccc4)C3)cc2)C[C@H]1C(=O)N[C@H]1C[C@@H]1c1ccccc1	240 nM		3.8 nM				
COC(=O)CCOCCOCCOCCNC(=O)[C@@H]1CN(C(=O)c2ccc(C(=O)N3C[C@@H](C(=O)N[C@H]4C[C@@H]4c4ccccc4)[C@H](C(=O)N[C@H]4C[C@@H]4c4ccccc4)C3)cc2)C[C@H]1C(=O)N[C@H]1C[C@@H]1c1ccccc1	> 500 nM				110%		
CCCCNC(=O)[C@@H]1CN(C(=O)c2ccc(C(=O)N3C[C@@H](C(=O)N[C@H]4C[C@@H]4c4ccccc4)[C@H](C(=O)N[C@H]4C[C@@H]4c4ccccc4)C3)cc2)C[C@H]1C(=O)N[C@H]1C[C@@H]1c1ccccc1	30 nM	120%	2 nM	150%			
C[C@@H](NC(=O)OC(C)(C)C)C(=O)OCCCCCCCCCCCCNC(=O)[C@@H]1CN(C(=O)c2ccc(C(=O)N3C[C@@H](C(=O)N[C@H]4C[C@@H]4c4ccccc4)[C@H](C(=O)N[C@H]4C[C@@H]4c4ccccc4)C3)cc2)C[C@H]1C(=O)N[C@H]1C[C@@H]1c1ccccc1					110%	200%	
O=C(O)[C@@H]1CN(C(=O)c2ccc(C(=O)N3C[C@@H](C(=O)N[C@H]4C[C@@H]4c4ccccc4)[C@H](C(=O)N[C@H]4C[C@@H]4c4ccccc4)C3)cc2)C[C@H]1C(=O)N[C@H]1C[C@@H]1c1ccccc1	> 5000 nM		200 nM		110%		
Nc1ccc(COCCCCCCCCCCCCNC(=O)[C@@H]2CN(C(=O)c3ccc(C(=O)N4C[C@@H](C(=O)N[C@H]5C[C@@H]5c5ccccc5)[C@H](C(=O)N[C@H]5C[C@@H]5c5ccccc5)C4)cc3)C[C@H]2C(=O)N[C@H]2C[C@@H]2c2ccccc2)cc1					90%	130%	
CC(C)(C)OC(=O)CNC(=O)CCCCCCCCCCCNC(=O)[C@@H]1CN(C(=O)c2ccc(C(=O)N3C[C@@H](C(=O)N[C@H]4C[C@@H]4c4ccccc4)[C@H](C(=O)N[C@H]4C[C@@H]4c4ccccc4)C3)cc2)C[C@H]1C(=O)N[C@H]1C[C@@H]1c1ccccc1					100%	70%	
CC(C)(C)OC(=O)/C=C/C(=O)NCC(=O)OCCCCCCCCCCCCNC(=O)[C@@H]1CN(C(=O)c2ccc(C(=O)N3C[C@@H](C(=O)N[C@H]4C[C@@H]4c4ccccc4)[C@H](C(=O)N[C@H]4C[C@@H]4c4ccccc4)C3)cc2)C[C@H]1C(=O)N[C@H]1C[C@@H]1c1ccccc1					90%	110%	
C[C@H](NC(=O)OC(C)(C)C)C(=O)OCCCCCCCCCCCCNC(=O)[C@@H]1CN(C(=O)c2ccc(C(=O)N3C[C@@H](C(=O)N[C@H]4C[C@@H]4c4ccccc4)[C@H](C(=O)N[C@H]4C[C@@H]4c4ccccc4)C3)cc2)C[C@H]1C(=O)N[C@H]1C[C@@H]1c1ccccc1					80%	200%	
Cc1ccc(S(=O)(=O)n2cnc(C[C@H](NC(=O)OC(C)(C)C)C(=O)OCCCCCCCCCCCCNC(=O)[C@@H]3CN(C(=O)c4ccc(C(=O)N5C[C@@H](C(=O)N[C@H]6C[C@@H]6c6ccccc6)[C@H](C(=O)N[C@H]6C[C@@H]6c6ccccc6)C5)cc4)C[C@H]3C(=O)N[C@H]3C[C@@H]3c3ccccc3)c2)cc1					90%	110%	
CC(C)(C)OC(=O)NCCOCCCCCCCCCCCCNC(=O)[C@@H]1CN(C(=O)c2ccc(C(=O)N3C[C@@H](C(=O)N[C@H]4C[C@@H]4c4ccccc4)[C@H](C(=O)N[C@H]4C[C@@H]4c4ccccc4)C3)cc2)C[C@H]1C(=O)N[C@H]1C[C@@H]1c1ccccc1					100%	220%	

Other lines, results leading:

EC50 (Toll-like receptor 1/2 [1])	Emax (Toll-like receptor 1/2 [2]; filed as agonist)	EC50 (Toll-like receptor 1/2 [3])	Emax [4]	Activity (Toll-like receptor 1/2 [2]; filed as agonist)	Activity [4]	Activity (Toll-like receptor 1/2 [2])	SMILES
650 nM	100%	0.1 nM	260%				CCCCCCCCCCNC(=O)[C@@H]1CN(C(=O)c2ccc(C(=O)N3C[C@@H](C(=O)N[C@H]4C[C@@H]4c4ccccc4)[C@H](C(=O)N[C@H]4C[C@@H]4c4ccccc4)C3)cc2)C[C@H]1C(=O)N[C@H]1C[C@@H]1c1ccccc1
2.1 nM	110%	0.1 nM	100%				CCCCCCCCCCCCNC(=O)[C@@H]1CN(C(=O)c2ccc(C(=O)N3C[C@@H](C(=O)N[C@H]4C[C@@H]4c4ccccc4)[C@H](C(=O)N[C@H]4C[C@@H]4c4ccccc4)C3)cc2)C[C@H]1C(=O)N[C@H]1C[C@@H]1c1ccccc1
80 nM	100%	0.25 nM	150%				CCCCCCNC(=O)[C@@H]1CN(C(=O)c2ccc(C(=O)N3C[C@@H](C(=O)N[C@H]4C[C@@H]4c4ccccc4)[C@H](C(=O)N[C@H]4C[C@@H]4c4ccccc4)C3)cc2)C[C@H]1C(=O)N[C@H]1C[C@@H]1c1ccccc1
2.6 nM	110%	0.5 nM	75%				CCCCCCCCCCCCCCCCNC(=O)[C@@H]1CN(C(=O)c2ccc(C(=O)N3C[C@@H](C(=O)N[C@H]4C[C@@H]4c4ccccc4)[C@H](C(=O)N[C@H]4C[C@@H]4c4ccccc4)C3)cc2)C[C@H]1C(=O)N[C@H]1C[C@@H]1c1ccccc1
17 nM		0.37 nM					COC(=O)CCCCCCCCCNC(=O)[C@@H]1CN(C(=O)c2ccc(C(=O)N3C[C@@H](C(=O)N[C@H]4C[C@@H]4c4ccccc4)[C@H](C(=O)N[C@H]4C[C@@H]4c4ccccc4)C3)cc2)C[C@H]1C(=O)N[C@H]1C[C@@H]1c1ccccc1
1.1 nM	150%	0.1 nM	100%				CCCCCCCCCCCCCCNC(=O)[C@@H]1CN(C(=O)c2ccc(C(=O)N3C[C@@H](C(=O)N[C@H]4C[C@@H]4c4ccccc4)[C@H](C(=O)N[C@H]4C[C@@H]4c4ccccc4)C3)cc2)C[C@H]1C(=O)N[C@H]1C[C@@H]1c1ccccc1
					110%	30%	C#CCOCC(=O)OCCCCCCCCCCCCNC(=O)[C@@H]1CN(C(=O)c2ccc(C(=O)N3C[C@@H](C(=O)N[C@H]4C[C@@H]4c4ccccc4)[C@H](C(=O)N[C@H]4C[C@@H]4c4ccccc4)C3)cc2)C[C@H]1C(=O)N[C@H]1C[C@@H]1c1ccccc1
50 nM		0.5 nM					O=C(NCCCCCCCCCCO)[C@@H]1CN(C(=O)c2ccc(C(=O)N3C[C@@H](C(=O)N[C@H]4C[C@@H]4c4ccccc4)[C@H](C(=O)N[C@H]4C[C@@H]4c4ccccc4)C3)cc2)C[C@H]1C(=O)N[C@H]1C[C@@H]1c1ccccc1
				90%	140%		CC(=O)OCCCCCCCCCCCCNC(=O)[C@@H]1CN(C(=O)c2ccc(C(=O)N3C[C@@H](C(=O)N[C@H]4C[C@@H]4c4ccccc4)[C@H](C(=O)N[C@H]4C[C@@H]4c4ccccc4)C3)cc2)C[C@H]1C(=O)N[C@H]1C[C@@H]1c1ccccc1
					50%	30%	[N-]=[N+]=NCCCCCCCCCCCCNC(=O)[C@@H]1CN(C(=O)c2ccc(C(=O)N3C[C@@H](C(=O)N[C@H]4C[C@@H]4c4ccccc4)[C@H](C(=O)N[C@H]4C[C@@H]4c4ccccc4)C3)cc2)C[C@H]1C(=O)N[C@H]1C[C@@H]1c1ccccc1
540 nM	100%	0.33 nM	240%				CCCCCCCCNC(=O)[C@@H]1CN(C(=O)c2ccc(C(=O)N3C[C@@H](C(=O)N[C@H]4C[C@@H]4c4ccccc4)[C@H](C(=O)N[C@H]4C[C@@H]4c4ccccc4)C3)cc2)C[C@H]1C(=O)N[C@H]1C[C@@H]1c1ccccc1
		0.2 nM		100%	100%		COC(=O)CCCCCCCCCCCNC(=O)[C@@H]1CN(C(=O)c2ccc(C(=O)N3C[C@@H](C(=O)N[C@H]4C[C@@H]4c4ccccc4)[C@H](C(=O)N[C@H]4C[C@@H]4c4ccccc4)C3)cc2)C[C@H]1C(=O)N[C@H]1C[C@@H]1c1ccccc1
